Test results reported in ChEMBL document CHEMBL5705885, “CYT387, a selective JAK1/JAK2 inhibitor: in vitro assessment of kinase selectivity and preclinical studies using cell lines and primary cells from polycythemia vera patients” (Leukemia, 2009).

Key:
[1] = molecular target: Serine/threonine-protein kinase PLK3 (Homo sapiens, UniProt Q9H4B4); conditions: dose 100.0 nM
[2] = molecular target: Serine/threonine-protein kinase D1 (Homo sapiens) (UniProt Q15139); conditions: dose 100.0 nM
[3] = molecular target: G protein-coupled receptor kinase 3 (Homo sapiens, UniProt P35626); assay: Inhibition of ADRBK2 (unknown origin)
[4] = molecular target: Tyrosine-protein kinase ABL1 (Homo sapiens) (UniProt P00519); conditions: dose 100.0 nM
[5] = molecular target: Serine/threonine-protein kinase Sgk3 (Homo sapiens, UniProt Q96BR1); assay: Inhibition of SGKL (unknown origin)
[6] = molecular target: Testis-specific serine/threonine-protein kinase 2 (Homo sapiens, UniProt Q96PF2); assay: Inhibition of STK22B (unknown origin)
[7] = molecular target: Serine/threonine-protein kinase B-raf (Homo sapiens, UniProt P15056); conditions: dose 100.0 nM
[8] = molecular target: Serine/threonine-protein kinase Chk1 (Homo sapiens, UniProt O14757); assay: Inhibition of CHEK1 (unknown origin)
[9] = molecular target: Death-associated protein kinase 3 (Homo sapiens, UniProt O43293); assay: Inhibition of DAPK3 (unknown origin)
BaF3 [10] = assay: Antiproliferative activity against mouse BaF3 cells harboring TEL-JAK3 measured after 72 hrs by Alamar blue staining based analysis; format: functional, cell-based; conditions: BaF3, 72 h
How it was run: (§1)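 Murine Ba/F3 cells carrying TEL/JAK2 or TEL/JAK3 fusions, grown in DMEM with 10% fetal calf serum. Compound stocks in DMSO were diluted in culture medium. Proliferation was read by Alamar Blue after 72 h incubation at 37 °C under 5% CO2.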

[11] = molecular target: Glycogen synthase kinase-3 alpha (Homo sapiens, UniProt P49840); assay: Inhibition of GSK3alpha (unknown origin)
[12] = molecular target: cAMP-dependent protein kinase catalytic subunit alpha (Homo sapiens, UniProt P17612); assay: Inhibition of PRKACA (unknown origin)
[13] = molecular target: T1, G protein-coupled receptor kinase 4 (Homo sapiens, UniProt P32298); assay: Inhibition of GRK4 (unknown origin)
Target sequence in this assay (P32298 whole entry): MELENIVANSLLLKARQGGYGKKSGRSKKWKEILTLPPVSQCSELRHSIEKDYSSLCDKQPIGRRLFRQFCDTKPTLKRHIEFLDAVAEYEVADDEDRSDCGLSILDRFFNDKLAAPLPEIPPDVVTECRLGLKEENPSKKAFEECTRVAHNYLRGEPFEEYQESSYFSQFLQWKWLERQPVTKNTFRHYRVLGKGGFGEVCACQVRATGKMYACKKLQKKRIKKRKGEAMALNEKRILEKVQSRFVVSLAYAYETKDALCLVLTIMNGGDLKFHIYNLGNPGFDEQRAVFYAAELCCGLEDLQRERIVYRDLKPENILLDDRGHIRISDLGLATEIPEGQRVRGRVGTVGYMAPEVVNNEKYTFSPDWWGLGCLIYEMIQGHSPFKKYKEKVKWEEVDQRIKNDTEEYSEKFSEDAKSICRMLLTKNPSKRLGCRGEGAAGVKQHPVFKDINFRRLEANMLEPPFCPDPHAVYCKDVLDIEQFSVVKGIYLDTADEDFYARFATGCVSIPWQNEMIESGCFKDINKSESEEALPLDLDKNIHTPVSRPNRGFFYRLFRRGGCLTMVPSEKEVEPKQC

[14] = molecular target: T1, G protein-coupled receptor kinase 4; conditions: dose 100.0 nM
Target sequence in this assay (P32298 whole entry, looked up): as the sequence (P32298 whole entry) above

BaF3 [15] = assay: Antiproliferative activity against mouse BaF3 cells harboring TEL-JAK2 measured after 72 hrs by Alamar blue staining based analysis; format: functional, cell-based; conditions: BaF3, 72 h
How it was run: as §1

[16] = molecular target: MAP kinase-activated protein kinase 2 (Homo sapiens, UniProt P49137); assay: Inhibition of MAPKAPK2 (unknown origin)
SRSF protein kinase 1 = SRSF protein kinase 1 (Homo sapiens, UniProt Q96SB4); assay: Inhibition of SRPK1 (unknown origin)
[17] = molecular target: Ribosomal protein S6 kinase alpha-1 (Homo sapiens) (UniProt Q15418); conditions: dose 100.0 nM
[18] = molecular target: Tyrosine-protein kinase Mer (Homo sapiens) (UniProt Q12866); conditions: dose 100.0 nM
[19] = molecular target: Protein kinase C gamma type (Homo sapiens, UniProt P05129); conditions: dose 100.0 nM
[20] = molecular target: Serine/threonine-protein kinase 25 (Homo sapiens, UniProt O00506); assay: Inhibition of STK25 (unknown origin)
[21] = molecular target: AMP-activated protein kinase (AMPK) alpha-1/beta-1/gamma-1 (Homo sapiens, UniProt P54619+Q13131+Q9Y478); assay: Inhibition of AMPK alpha1/beta1/gamma1 (unknown origin); format: protein-complex assay
[22] = molecular target: PAS domain-containing serine/threonine-protein kinase (Homo sapiens, UniProt Q96RG2); assay: Inhibition of PASK (unknown origin)
[23] = molecular target: Phosphorylase b kinase gamma catalytic chain, liver/testis isoform (Homo sapiens, UniProt P15735); assay: Inhibition of PHKG2 (unknown origin)
[24] = molecular target: Serine/threonine-protein kinase Sgk1 (Homo sapiens) (UniProt O00141); conditions: dose 100.0 nM
[25] = molecular target: Macrophage-stimulating protein receptor (Homo sapiens, UniProt Q04912); assay: Inhibition of MST1R (unknown origin)
[26] = molecular target: Macrophage colony-stimulating factor 1 receptor (Homo sapiens, UniProt P07333); assay: Inhibition of CSF1R (unknown origin)
[27] = molecular target: Mitogen-activated protein kinase kinase kinase kinase 2 (Homo sapiens, UniProt Q12851); assay: Inhibition of MAP4K2 (unknown origin)
Homo sapiens = organism: Homo sapiens; conditions: dose 100.0 nM
[28] = molecular target: Tyrosine-protein kinase Fer (Homo sapiens, UniProt P16591); assay: Inhibition of FER (unknown origin)
[29] = molecular target: Cyclin-dependent kinase 5/CDK5 activator 1 (Homo sapiens, UniProt Q00535); assay: Inhibition of CDK5/p35 (unknown origin); format: protein-complex assay
[30] = molecular target: Serine/threonine-protein kinase Nek6 (Homo sapiens, UniProt Q9HC98); assay: Inhibition of NEK6 (unknown origin)
[31] = molecular target: Dual specificity tyrosine-phosphorylation-regulated kinase 3 (Homo sapiens, UniProt O43781); assay: Inhibition of DYRK3 (unknown origin)
[32] = molecular target: Serine/threonine-protein kinase PLK1 (Homo sapiens, UniProt P53350); assay: Inhibition of PLK1 (unknown origin)
[33] = molecular target: Mitogen-activated protein kinase kinase kinase 9 (Homo sapiens, UniProt P80192); assay: Inhibition of MAP3K9 (unknown origin)
[34] = molecular target: ALK tyrosine kinase receptor (Homo sapiens, UniProt Q9UM73); assay: Inhibition of ALK (unknown origin)
[35] = molecular target: Vascular endothelial growth factor receptor 2 (Homo sapiens, UniProt P35968); assay: Inhibition of KDR (unknown origin)
[36] = molecular target: Serine/threonine-protein kinase MARK1 (Homo sapiens, UniProt Q9P0L2); assay: Inhibition of MARK1 (unknown origin)
[37] = molecular target: Muscle, skeletal receptor tyrosine-protein kinase (Homo sapiens) (UniProt O15146); conditions: dose 100.0 nM
[38] = molecular target: RAF proto-oncogene serine/threonine-protein kinase (Homo sapiens, UniProt P04049, Y340D); assay: Inhibition of RAF1 Y340D (unknown origin)
[39] = molecular target: Dual specificity tyrosine-phosphorylation-regulated kinase 1A (Homo sapiens, UniProt Q13627); assay: Inhibition of DYRK1A (unknown origin)
[40] = molecular target: Mitogen-activated protein kinase 1 (Homo sapiens, UniProt P28482); assay: Inhibition of MAPK1 (unknown origin)
[41] = molecular target: Fibroblast growth factor receptor 1 (Homo sapiens, UniProt P11362); assay: Inhibition of FGFR1 (unknown origin)
[42] = molecular target: Serine/threonine-protein kinase BRSK1 (Homo sapiens, UniProt Q8TDC3); assay: Inhibition of BRSK1 (unknown origin)
[43] = molecular target: Rho-associated protein kinase 2 (Homo sapiens, UniProt O75116); conditions: dose 100.0 nM
[44] = molecular target: Serine/threonine-protein kinase PAK 6 (Homo sapiens, UniProt Q9NQU5); assay: Inhibition of PAK6 (unknown origin)

Sequence of Serine/threonine-protein kinase MARK1 (Q9P0L2 whole entry): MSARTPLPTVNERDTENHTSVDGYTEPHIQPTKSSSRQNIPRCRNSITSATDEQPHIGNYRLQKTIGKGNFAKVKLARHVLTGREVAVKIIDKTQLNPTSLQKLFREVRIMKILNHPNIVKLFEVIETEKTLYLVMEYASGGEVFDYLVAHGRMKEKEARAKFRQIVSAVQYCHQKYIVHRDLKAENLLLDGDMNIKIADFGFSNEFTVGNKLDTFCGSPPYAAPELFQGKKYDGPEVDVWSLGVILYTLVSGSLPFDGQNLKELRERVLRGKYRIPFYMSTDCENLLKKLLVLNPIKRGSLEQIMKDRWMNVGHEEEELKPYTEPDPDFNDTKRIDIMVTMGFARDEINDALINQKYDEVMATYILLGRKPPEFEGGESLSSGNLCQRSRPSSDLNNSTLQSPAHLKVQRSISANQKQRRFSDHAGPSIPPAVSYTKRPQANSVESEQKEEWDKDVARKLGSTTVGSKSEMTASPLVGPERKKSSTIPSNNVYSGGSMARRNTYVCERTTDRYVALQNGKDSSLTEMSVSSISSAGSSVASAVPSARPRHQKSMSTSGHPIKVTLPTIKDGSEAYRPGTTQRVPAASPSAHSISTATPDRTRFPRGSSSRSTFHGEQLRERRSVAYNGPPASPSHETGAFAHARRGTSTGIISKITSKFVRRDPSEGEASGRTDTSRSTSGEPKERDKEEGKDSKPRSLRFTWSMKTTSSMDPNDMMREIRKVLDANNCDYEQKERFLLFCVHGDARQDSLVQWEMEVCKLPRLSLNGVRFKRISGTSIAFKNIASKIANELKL
Sequence of Mitogen-activated protein kinase kinase kinase kinase 2 (Q12851 whole entry): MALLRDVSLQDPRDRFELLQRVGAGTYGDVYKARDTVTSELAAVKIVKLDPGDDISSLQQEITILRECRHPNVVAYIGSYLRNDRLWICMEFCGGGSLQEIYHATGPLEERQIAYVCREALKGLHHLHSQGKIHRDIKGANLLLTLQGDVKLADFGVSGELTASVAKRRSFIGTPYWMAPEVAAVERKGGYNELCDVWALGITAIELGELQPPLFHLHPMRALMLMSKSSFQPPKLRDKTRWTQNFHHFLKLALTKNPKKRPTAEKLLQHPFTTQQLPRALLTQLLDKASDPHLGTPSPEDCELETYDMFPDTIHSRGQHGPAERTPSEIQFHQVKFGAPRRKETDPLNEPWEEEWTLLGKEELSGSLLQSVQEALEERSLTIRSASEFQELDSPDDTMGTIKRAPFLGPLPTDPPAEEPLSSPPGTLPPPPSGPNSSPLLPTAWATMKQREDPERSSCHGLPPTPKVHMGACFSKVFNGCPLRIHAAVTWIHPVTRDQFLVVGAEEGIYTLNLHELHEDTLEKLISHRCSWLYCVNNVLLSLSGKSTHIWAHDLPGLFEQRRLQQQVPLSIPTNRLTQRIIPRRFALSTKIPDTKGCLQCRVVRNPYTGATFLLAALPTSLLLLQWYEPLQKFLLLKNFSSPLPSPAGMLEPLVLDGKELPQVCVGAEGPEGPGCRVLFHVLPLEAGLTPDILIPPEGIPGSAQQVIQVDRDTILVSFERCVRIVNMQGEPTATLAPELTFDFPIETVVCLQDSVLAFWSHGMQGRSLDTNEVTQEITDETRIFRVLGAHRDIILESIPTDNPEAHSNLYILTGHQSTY
Sequence of Cyclin-dependent kinase 5/CDK5 activator 1 (Q00535 whole entry): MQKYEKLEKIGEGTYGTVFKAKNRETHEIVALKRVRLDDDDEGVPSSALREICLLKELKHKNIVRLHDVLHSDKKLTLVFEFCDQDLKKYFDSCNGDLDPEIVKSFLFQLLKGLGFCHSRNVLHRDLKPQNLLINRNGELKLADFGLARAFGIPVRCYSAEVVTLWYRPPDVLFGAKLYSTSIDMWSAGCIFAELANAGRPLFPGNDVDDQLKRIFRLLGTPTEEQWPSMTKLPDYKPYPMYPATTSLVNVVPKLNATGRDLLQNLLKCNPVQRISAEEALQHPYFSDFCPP
Sequence of Cyclin-dependent kinase 5/CDK5 activator 1 (Q15078 whole entry, further chain): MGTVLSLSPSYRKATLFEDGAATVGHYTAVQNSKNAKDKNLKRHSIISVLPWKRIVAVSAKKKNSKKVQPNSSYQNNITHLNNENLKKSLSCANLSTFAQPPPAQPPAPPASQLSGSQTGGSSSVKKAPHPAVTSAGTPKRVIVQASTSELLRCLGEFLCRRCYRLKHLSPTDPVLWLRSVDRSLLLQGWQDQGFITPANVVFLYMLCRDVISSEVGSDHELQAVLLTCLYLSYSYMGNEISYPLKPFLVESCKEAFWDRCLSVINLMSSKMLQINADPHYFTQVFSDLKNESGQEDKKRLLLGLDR
Sequence of Serine/threonine-protein kinase D1 (Homo sapiens) (Q15139 whole entry): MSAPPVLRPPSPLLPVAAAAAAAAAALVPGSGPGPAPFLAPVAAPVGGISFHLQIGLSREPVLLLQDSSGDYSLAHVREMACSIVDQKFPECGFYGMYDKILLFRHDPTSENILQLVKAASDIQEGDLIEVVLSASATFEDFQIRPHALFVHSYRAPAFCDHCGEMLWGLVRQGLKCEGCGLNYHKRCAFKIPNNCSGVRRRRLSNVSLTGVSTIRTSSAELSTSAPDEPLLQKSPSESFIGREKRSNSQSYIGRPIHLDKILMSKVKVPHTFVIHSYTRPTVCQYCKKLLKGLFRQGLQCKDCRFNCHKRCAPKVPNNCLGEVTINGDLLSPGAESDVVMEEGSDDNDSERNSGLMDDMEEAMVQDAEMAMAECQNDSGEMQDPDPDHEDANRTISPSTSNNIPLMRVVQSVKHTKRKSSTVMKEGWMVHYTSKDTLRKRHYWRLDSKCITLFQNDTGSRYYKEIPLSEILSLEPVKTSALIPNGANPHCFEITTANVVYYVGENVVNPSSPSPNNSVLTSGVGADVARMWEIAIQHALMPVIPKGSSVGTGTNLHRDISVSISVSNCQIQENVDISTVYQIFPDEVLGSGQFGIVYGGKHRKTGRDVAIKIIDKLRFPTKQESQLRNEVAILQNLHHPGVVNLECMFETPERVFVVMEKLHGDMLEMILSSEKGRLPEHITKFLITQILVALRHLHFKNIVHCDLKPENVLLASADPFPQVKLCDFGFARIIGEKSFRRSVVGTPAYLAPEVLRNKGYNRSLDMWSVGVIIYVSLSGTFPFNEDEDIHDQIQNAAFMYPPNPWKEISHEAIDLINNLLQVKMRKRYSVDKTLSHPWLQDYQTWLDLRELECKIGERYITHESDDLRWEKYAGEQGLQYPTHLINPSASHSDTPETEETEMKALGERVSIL
Sequence of SRSF protein kinase 1 (Q96SB4 whole entry): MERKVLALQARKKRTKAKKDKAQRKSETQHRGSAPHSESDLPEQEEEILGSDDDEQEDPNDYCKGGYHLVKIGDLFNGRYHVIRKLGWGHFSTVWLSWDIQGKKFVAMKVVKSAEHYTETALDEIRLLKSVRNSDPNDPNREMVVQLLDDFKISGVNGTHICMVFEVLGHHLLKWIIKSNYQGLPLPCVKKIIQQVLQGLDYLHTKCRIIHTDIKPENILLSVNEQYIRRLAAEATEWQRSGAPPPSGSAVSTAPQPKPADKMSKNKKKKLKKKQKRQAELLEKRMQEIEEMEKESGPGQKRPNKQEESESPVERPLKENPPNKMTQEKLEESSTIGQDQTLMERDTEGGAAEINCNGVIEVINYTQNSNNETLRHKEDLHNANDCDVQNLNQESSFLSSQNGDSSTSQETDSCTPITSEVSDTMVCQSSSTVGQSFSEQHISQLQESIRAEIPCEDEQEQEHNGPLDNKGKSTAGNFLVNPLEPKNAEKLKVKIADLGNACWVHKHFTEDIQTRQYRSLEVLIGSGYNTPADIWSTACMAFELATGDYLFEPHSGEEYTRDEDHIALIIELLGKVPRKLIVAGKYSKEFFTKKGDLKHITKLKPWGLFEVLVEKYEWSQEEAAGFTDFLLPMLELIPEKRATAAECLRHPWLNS
Sequence of Mitogen-activated protein kinase 1 (P28482 whole entry): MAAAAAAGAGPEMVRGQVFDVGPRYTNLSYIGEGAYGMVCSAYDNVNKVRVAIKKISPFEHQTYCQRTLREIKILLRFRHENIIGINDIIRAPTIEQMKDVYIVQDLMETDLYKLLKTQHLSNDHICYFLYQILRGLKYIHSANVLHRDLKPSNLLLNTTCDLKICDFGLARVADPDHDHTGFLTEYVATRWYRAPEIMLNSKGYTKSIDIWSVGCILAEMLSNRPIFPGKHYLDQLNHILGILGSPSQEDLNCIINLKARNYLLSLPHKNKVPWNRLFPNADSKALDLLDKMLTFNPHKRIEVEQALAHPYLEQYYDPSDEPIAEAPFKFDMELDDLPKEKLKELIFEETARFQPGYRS

Compound: N#CCNC(=O)c1ccc(-c2ccnc(Nc3ccc(N4CCOCC4)cc3)n2)cc1 [MOMELOTINIB]
- inhibition [1]: < 50%
- inhibition [2]: > 50%
- IC50 [3]: > 1000 nM
- inhibition [4]: < 50%
- IC50 [5]: > 1000 nM
- IC50 [6]: > 1000 nM
- inhibition [7]: < 50%
- IC50 [8]: > 1000 nM
- IC50 [9]: > 1000 nM
- IC50 (BaF3 [10]): 2350 nM
- IC50 [11]: > 1000 nM
- IC50 [12]: > 1000 nM
- IC50 [13]: < 1000 nM
- inhibition [14]: < 50%
- IC50 (BaF3 [15]): 724 nM
- IC50 [16]: > 1000 nM
- IC50 (SRSF protein kinase 1): > 1000 nM
- inhibition [17]: < 50%
- inhibition [18]: < 50%
- inhibition [19]: < 50%
- IC50 [20]: > 1000 nM
- IC50 [21]: < 1000 nM
- IC50 [22]: > 1000 nM
- IC50 [23]: > 1000 nM
- inhibition [24]: < 50%
- IC50 [25]: < 1000 nM
- IC50 [26]: < 1000 nM
- IC50 [27]: < 1000 nM
- inhibition (Homo sapiens): > 50%
- IC50 [28]: > 1000 nM
- IC50 [29]: < 1000 nM
- IC50 [30]: > 1000 nM
- IC50 [31]: > 1000 nM
- IC50 [32]: > 1000 nM
- IC50 [33]: < 1000 nM
- IC50 [34]: > 1000 nM
- IC50 [35]: < 1000 nM
- IC50 [36]: < 1000 nM
- inhibition [37]: < 50%
- IC50 [38]: < 1000 nM
- IC50 [39]: > 1000 nM
- IC50 [40]: < 1000 nM
- IC50 [41]: > 1000 nM
- IC50 [42]: < 1000 nM
- inhibition [43]: > 50%
- IC50 [44]: > 1000 nM
